This is a sample that favours compounds with a hit; in the whole collection about 3.8% have one here.
FGF22 binding: shifts melting point of recombinant human FGF22; activity (Tm shift, normalised), % at 9.99 µM; 1.5% of 340,000 active; Q9HCT0; recombinant FGF22 thermal shift, SYPRO orange fluorescence; percent of sucrose octasulfate shift, DMSO zero;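 active means mean Tm shift, scaled 0 neutral to 100 positive control, at about 1.3% or above, every replicate too, limit read from the data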
Target sequence (Q9HCT0 whole entry, looked up): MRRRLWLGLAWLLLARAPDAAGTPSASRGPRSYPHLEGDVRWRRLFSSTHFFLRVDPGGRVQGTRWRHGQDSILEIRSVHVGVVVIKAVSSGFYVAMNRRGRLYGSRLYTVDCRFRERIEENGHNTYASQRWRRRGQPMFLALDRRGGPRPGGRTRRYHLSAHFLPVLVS
SIRT5 inh: sirtuin-5 (human) deacylase inhibition; AID 652115; inhibition, % at 15 µM; 1.1% of 330,000 active; Purified SirT5, succinyl-peptide AMC, trypsin-coupled fluorescence; in the data active means inhibition above about 15%
Target sequence (Q9NXA8 whole entry, looked up): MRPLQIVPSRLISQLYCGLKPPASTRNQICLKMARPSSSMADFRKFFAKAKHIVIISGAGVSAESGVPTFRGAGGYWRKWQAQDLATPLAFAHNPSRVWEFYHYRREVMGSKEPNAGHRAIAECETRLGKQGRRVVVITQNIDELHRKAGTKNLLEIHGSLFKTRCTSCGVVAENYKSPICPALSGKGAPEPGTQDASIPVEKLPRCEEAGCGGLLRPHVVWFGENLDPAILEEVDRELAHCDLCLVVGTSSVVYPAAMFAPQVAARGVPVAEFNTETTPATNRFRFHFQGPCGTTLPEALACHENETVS
XiGFP reactiv: activators of X-chromosome reactivation in mouse fibroblasts; activation, % at 7.58 µM; XiGFP mouse fibroblasts, % GFP-positive cells imaging, 3 d; cells co-treated with 5-aza-dC sensitizer; scaled so ellipticine positive control = 100%; 0.055% of 360,000 active;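 active means mean normalized replicate activation at least 10% and every replicate at or above 10%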;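 further: 0% = median of on-plate neutral control wells and 100% = ellipticine 6 µM median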
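Material: XiGFP fibroblasts, SV40-immortalized. Buffer or medium: DMEM plus 5-aza-dC sensitizer. Compound: single concentration per compound, delivered by pin transfer. Times: 3 days compound exposure. Controls: ellipticine 6 µM.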
DENV2 CPE: protects cells from dengue virus 2 cytopathic effect | DENV2-infected cells, cytopathic effect rescue, plate reader | CPE inhibition, % at 9.99 µM | 1.7% of 350,000 active; in the data active means CPE inhibition above about 20%, passing the limit was not always enough; tested in BHK-21 cells;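 further: 0% = median of neutral control wells and 100% = median of positive control wells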
FN deposit inh: fibronectin deposition inhibition | AH1F fibroblasts, Alexa488-fibronectin deposition fluorescence, overnight | inhibition, % at 12.6 µM | 0.086% of 350,000 active;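 active means mean inhibition across replicates of 30% or more, regardless of how many single replicates reach that level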;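 further: positive control wells lacked labelled fibronectin entirely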
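Material: AH1F fibroblast monolayer depositing Alexa488-labelled fibronectin into matrix | Input: 10000 AH1F cells/well | Medium: DMEM plus 2% serum, read in PBS | Reagent: Alexa488-fibronectin, 24 nM final in well | Compound dosing: One dose per compound, pinned | Schedule: 1 h adhesion, overnight exposure | Measured by: Fluorescence at 485 nm excitation, 525 nm emission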
ARNT TACC3 PPI: ARNT/TACC3 interaction disruption; Q9Y6A5; AlphaScreen His-ARNT PAS-B/GST-TACC3 binding, luminescence; TACC3 fragment carries E629A point mutation; inhibition, % at 9.99 µM; 0.66% of 390,000 active; AID 623870;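 active means mean inhibition of replicates at least 50% and at least half of replicates each reaching 50%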;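 further: 0% = complete ARNT plus TACC3 wells and 100% = ARNT alone without TACC3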
* = called active by the depositor; ? = inconclusive; . = no result shown; ! = repeats disagree.

SMILES	FGF22 binding	SIRT5 inh	XiGFP reactiv	DENV2 CPE	FN deposit inh	ARNT TACC3 PPI
CN(C)CCCN(C(=O)c1ccc(S(=O)(=O)N(C)C)cc1)c1nc2cc3c(cc2s1)OCO3	43*	1	0	-1	4	.
COc1ccc(CCN=C(C)C2=C(O)C(c3ccccc3)OC2=O)cc1OC (centres undefined)	43*	1	0	-3	-7	-7
CS(=O)(=O)N1CCc2cc(S(=O)(=O)N3CCCCC3)ccc21	43*	-4	0	4	14	-1
O=C1CCC(C(=O)N2CCC(CO)CC2)CN1Cc1ccc(Cl)cc1 (centres undefined)	0	0	0	10	.	-5
NS(=O)(=O)c1cccc(NC(=O)c2cc(=O)c3ccccc3o2)c1	0	-2	0	?	12	-4
CCCCn1c(O)c(N=NC(=O)c2ccncc2)c2cc(Br)ccc21	44*	2	0	1	4	-3
C[C@@H]1CN([C@@H](C)CO)C(=O)c2c(c3ccccc3n2C)-c2ccccc2CO[C@@H]1CN(C)C(=O)[C@H](C)c1ccccc1	0	20*	0	-19	-12	.
CCCNC(=O)C[C@@H]1C[C@H]2c3cc(NC(=O)Nc4ccccc4F)ccc3O[C@H]2[C@@H](CO)O1	0	0	0	-7	-24	-3
CS(=O)(=O)c1ccc2nc(NC(=O)C3=NN(c4ccccc4)C(=O)CC3)sc2c1	0	3	0	6	15	-4
Cc1ccc(C)c(SCC(=O)N(C)C2CCS(=O)(=O)C2)c1 (centres undefined)	0	0	0	-10	1	5
C[C@@H]1CN([C@@H](C)CO)C(=O)c2cccc(NS(=O)(=O)c3cn(C)cn3)c2O[C@H]1CN(C)CC1CCCCC1	0	-4	-1	33*	0	-7
CN(CCOc1ccccc1)C(=O)c1cc([N+](=O)[O-])cc([N+](=O)[O-])c1	0	27*	-1	2	6	-2
COc1ccc(S(=O)(=O)Nc2ccc3c(c2)C(=O)N([C@@H](C)CO)C[C@H](C)[C@@H](CN(C)C(=O)Nc2ccc4c(c2)OCO4)O3)cc1	.	.	-1	.	-7	.
CCCNC(=O)N1CC2(CN(C(C)=O)C2)c2c(n(C)c3cc(OC)ccc23)[C@@H]1CO	.	.	0	.	.	.
Oc1cccc(Nc2nc(-c3ccccc3Cl)nc3ccccc23)c1	1.6*	1	0	-3	-10	-5
O=C([C@@H]1[C@@H](CO)[C@@H]2Cn3c(ccc(-c4cncnc4)c3=O)[C@@H]2N1CC1CC1)N1CCCCC1	0	1	0	17	.	3
CNC[C@@H]1Oc2cc(C#Cc3ccccn3)ccc2S(=O)(=O)N([C@H](C)CO)C[C@H]1C	0	2	0	?	.	46*
CC(C)c1cccc(C(C)C)c1NC(=O)CCl	0	16*	0	16	1	-9
COc1ccc(NC(=O)CN2CCN(c3ccccn3)CC2)cc1Cl	0	29*	0	-6	-1	-6
COc1ccc(NC(=O)Nc2ccc3c(c2)C(=O)N([C@@H](C)CO)C[C@@H](C)[C@@H](CN(C)S(=O)(=O)c2cn(C)cn2)OCCCC[C@H](C)O3)cc1	0	.	0	?	.	-3
C[C@H]1CN([C@@H](C)CO)C(=O)c2cc(NS(=O)(=O)c3ccc(F)cc3)ccc2O[C@@H]1CN(C)Cc1ccncc1	0	-1	0	-12	.	-15
COc1ccccc1NC(=O)N[C@@H]1CC[C@H](CCNS(=O)(=O)c2ccc(Cl)cc2)O[C@@H]1CO	0	26*	0	-6	-8	-8
C[C@H](CO)N1C[C@H](C)[C@@H](CN(C)S(=O)(=O)c2ccccc2)Oc2ccc(NC(=O)CCCCCC(=O)Nc3ccccc3N)cc2C1=O	0	19*	0	1	.	.
COc1cc(OC)cc(C(=O)NCCC(c2ccccc2)c2ccccc2)c1	0	2	0	45*	-5	-8
Cc1ccccc1-n1c(N)c(C(=O)Nc2ccc(F)cc2)sc1=S	1	-1	1	6	-4	4
SMILES	FGF22 binding	SIRT5 inh	XiGFP reactiv	DENV2 CPE	FN deposit inh	ARNT TACC3 PPI
O=C(CSc1nc(-c2ccccc2)nc2ccc(F)cc12)Nc1ccc(C(=O)O)cc1	6.0*	1	0	4	15	-8
O=C(Nc1ccc2c(c1)OCCO2)C(c1ccnc2ccccc12)N1CCN(c2ccc(F)cc2)CC1 (centres undefined)	0	29*	0	?	4	.
FC(F)(F)c1cccc(-c2cc3nc(NCCCn4ccnc4)ccn3n2)c1	0	-9	0	-3	15	.
COc1ccc2c3c([nH]c2c1)[C@H](CO)N(C(=O)C1CCCC1)CC31CN(Cc2cccc(F)c2)C1	0	.	0	-9	.	.
C/C=C/c1ccc([C@@H]2[C@H](CO)N(CC3CCOCC3)C23CN(C(=O)COC)C3)cc1	.	3	0	-21	3	.
O=C(Nc1ccc(F)cc1)Nn1cnnc1	0	-1	0	5	-3	-7
COc1ccc(C=O)c2[nH]c3c(Cl)ncnc3c12	0	17*	0	-3	5	-9
COc1ccc(-c2cn(CC[C@@H]3CC[C@@H](NC(=O)Cc4ccccn4)[C@H](CO)O3)nn2)cc1	0	-3	0	-1	.	12
O=C(COC(=O)c1cccs1)Nc1cccc(S(=O)(=O)NC2=NCCCCC2)c1	0	0	0	9	.	4
CC(C)NC(=O)N(C)C[C@@H]1Oc2ccc(NC(=O)Nc3ccc(C(F)(F)F)cc3)cc2CC(=O)N([C@@H](C)CO)C[C@H]1C	0	1	3	2	-21	46*
COc1cc(OC)cc(C(=O)NCc2cc(C)nc3ccccc23)c1	44*	-3	0	6	0	1
C[C@H](CO)N1C[C@H](C)[C@@H](CN(C)Cc2ccncc2)Oc2cc(C#CC(C)(C)O)ccc2S1(=O)=O	0	-5	0	-1	-5	-9
CC[C@@H]1C/C=C\C[C@@H](C(C)C)NC(=O)CCC(=O)N1	.	.	0	.	6	.
Nc1ccc2c3c(cccc13)-c1ccccc1-2	0	.	117*	-4	-4	-13
O=C(C[C@H]1CC[C@H](NC(=O)c2ccc(F)cc2)[C@H](CO)O1)NCCc1ccncc1	0	-3	0	2	.	-8
COc1cccc(NC(=O)N(C)C[C@H]2Oc3ncc(C#Cc4ccccc4)cc3C(=O)N([C@H](C)CO)C[C@@H]2C)c1	-1	5	-1	-6	-10	3
CCCNC(=S)Nc1ccc2nc(-c3ccccn3)c(-c3ccccn3)nc2c1	.	.	.	.	5	57*

High-throughput results: PubChem, Broad Institute
